Reference: ChEMBL document CHEMBL1154808, “Synthesis, characterization and biological activities of some new benzo[b]thiophene derivatives” (2010)
Converted amounts (≈) assume the structure as drawn.

The compounds below were run on Bacillus subtilis (assay: Antibacterial activity against Bacillus subtilis after 16 to 18 hrs by serial dilution method).
Assay type: functional
Procedure, shortened: (§1)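 Compounds were dissolved in DMF and serially diluted. A standard drop of the prepared culture was added to each dilution, and tubes were incubated for 16–18 h at 37 °C. MIC was read as the highest dilution that stayed clear with no turbidity, determined separately for each organism. Candida albicans was tested by the same procedure.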
Work on COc1ccc(-c2cc(-c3ccc(Cl)cc3)n(C(=O)c3sc4ccccc4c3Cl)n2)cc1 yielded an MIC of 6 µg/mL (≈ 12.5 µM). In the case of Clc1ccccc1OCc1nnc(-c2sc3ccccc3c2Cl)o1, the MIC is reported as 6 µg/mL (≈ 15.9 µM). Work on O=C(c1sc2ccccc2c1Cl)n1nc(-c2ccc([N+](=O)[O-])s2)cc1-c1ccc(Cl)cc1 yielded an MIC of 6 µg/mL (≈ 12 µM). Work on CC1=NN(C(=O)c2sc3ccccc3c2Cl)C(=O)/C1=N/Nc1ccc(Cl)cc1C yielded an MIC of 6 µg/mL (≈ 13.5 µM). With NC(=O)N/N=C/c1ccc([N+](=O)[O-])o1 [NITROFURAZONE] the MIC was 12.5 µg/mL (≈ 63.1 µM). Compound Clc1ccc(OCc2nnc(-c3sc4ccccc4c3Cl)o2)c(Cl)c1 has an MIC of 6 µg/mL (≈ 14.6 µM). CC1=NN(C(=O)c2sc3ccccc3c2Cl)C(=O)/C1=N/Nc1ccc(C)cc1[N+](=O)[O-] was tested, and the MIC was 6 µg/mL (≈ 13.2 µM). Compound COc1ccc(-c2cc(-c3ccccc3)n(C(=O)c3sc4ccccc4c3Cl)n2)cc1 has an MIC of 6 µg/mL (≈ 13.5 µM). Cc1ccc(OCc2nnc3sc(-c4sc5ccccc5c4Cl)nn23)cc1 was tested, and the MIC was 6 µg/mL (≈ 14.5 µM). Compound CC1=NN(C(=O)c2sc3ccccc3c2Cl)C(=O)/C1=N/Nc1cc(Cl)ccc1Cl has an MIC of 6 µg/mL (≈ 12.9 µM). For CC1=NN(C(=O)c2sc3ccccc3c2Cl)C(=O)/C1=N/Nc1ccccc1, the MIC was 6 µg/mL (≈ 15.1 µM). Work on Clc1ccccc1OCc1nnc2sc(-c3sc4ccccc4c3Cl)nn12 yielded an MIC of 6 µg/mL (≈ 13.8 µM). In the case of O=C(c1sc2ccccc2c1Cl)n1nc(-c2ccc([N+](=O)[O-])s2)cc1-c1ccccc1, the MIC is reported as 6 µg/mL (≈ 12.9 µM).

The compounds below were run on Candida albicans (assay: Antifungal activity against Candida albicans after 16 to 18 hrs by serial dilution method).
Assay type: functional
Procedure, shortened: as §1
COc1ccc(-c2cc(-c3ccc(Cl)cc3)n(C(=O)c3sc4ccccc4c3Cl)n2)cc1 was tested, and the MIC was 6 µg/mL (≈ 12.5 µM). For Clc1ccccc1OCc1nnc(-c2sc3ccccc3c2Cl)o1, the MIC was 6 µg/mL (≈ 15.9 µM). O=C(c1sc2ccccc2c1Cl)n1nc(-c2ccc([N+](=O)[O-])s2)cc1-c1ccc(Cl)cc1 gave an MIC of 3 µg/mL (≈ 6 µM). CC1=NN(C(=O)c2sc3ccccc3c2Cl)C(=O)/C1=N/Nc1ccc(Cl)cc1C showed an MIC of 6 µg/mL (≈ 13.5 µM). Compound OC(Cn1cncn1)(Cn1cncn1)c1ccc(F)cc1F [FLUCONAZOLE] has an MIC of 6 µg/mL (≈ 19.6 µM). Compound Clc1ccc(OCc2nnc(-c3sc4ccccc4c3Cl)o2)c(Cl)c1 has an MIC of 6 µg/mL (≈ 14.6 µM). CC1=NN(C(=O)c2sc3ccccc3c2Cl)C(=O)/C1=N/Nc1ccc(C)cc1[N+](=O)[O-] gave an MIC of 6 µg/mL (≈ 13.2 µM). With COc1ccc(-c2cc(-c3ccccc3)n(C(=O)c3sc4ccccc4c3Cl)n2)cc1 the MIC was 3 µg/mL (≈ 6.74 µM). Cc1ccc(OCc2nnc3sc(-c4sc5ccccc5c4Cl)nn23)cc1 showed an MIC of 6 µg/mL (≈ 14.5 µM). Compound CC1=NN(C(=O)c2sc3ccccc3c2Cl)C(=O)/C1=N/Nc1cc(Cl)ccc1Cl has an MIC of 6 µg/mL (≈ 12.9 µM). Compound CC1=NN(C(=O)c2sc3ccccc3c2Cl)C(=O)/C1=N/Nc1ccccc1 has an MIC of 6 µg/mL (≈ 15.1 µM). Clc1ccccc1OCc1nnc2sc(-c3sc4ccccc4c3Cl)nn12 was tested, and the MIC was 6 µg/mL (≈ 13.8 µM). With O=C(c1sc2ccccc2c1Cl)n1nc(-c2ccc([N+](=O)[O-])s2)cc1-c1ccccc1 the MIC was 6 µg/mL (≈ 12.9 µM).

These compounds were tested on Escherichia coli (assay: Antibacterial activity against Escherichia coli after 16 to 18 hrs by serial dilution method).
Assay type: functional
Procedure, shortened: as §1
Work on COc1ccc(-c2cc(-c3ccc(Cl)cc3)n(C(=O)c3sc4ccccc4c3Cl)n2)cc1 yielded an MIC of 6 µg/mL (≈ 12.5 µM). For Clc1ccccc1OCc1nnc(-c2sc3ccccc3c2Cl)o1, the MIC was 6 µg/mL (≈ 15.9 µM). With O=C(c1sc2ccccc2c1Cl)n1nc(-c2ccc([N+](=O)[O-])s2)cc1-c1ccc(Cl)cc1 the MIC was 6 µg/mL (≈ 12 µM). CC1=NN(C(=O)c2sc3ccccc3c2Cl)C(=O)/C1=N/Nc1ccc(Cl)cc1C gave an MIC of 6 µg/mL (≈ 13.5 µM). In the case of NC(=O)N/N=C/c1ccc([N+](=O)[O-])o1 [NITROFURAZONE], the MIC is reported as 6 µg/mL (≈ 30.3 µM). Clc1ccc(OCc2nnc(-c3sc4ccccc4c3Cl)o2)c(Cl)c1 gave an MIC of 6 µg/mL (≈ 14.6 µM). CC1=NN(C(=O)c2sc3ccccc3c2Cl)C(=O)/C1=N/Nc1ccc(C)cc1[N+](=O)[O-] was tested, and the MIC was 6 µg/mL (≈ 13.2 µM). With COc1ccc(-c2cc(-c3ccccc3)n(C(=O)c3sc4ccccc4c3Cl)n2)cc1 the MIC was 6 µg/mL (≈ 13.5 µM). Cc1ccc(OCc2nnc3sc(-c4sc5ccccc5c4Cl)nn23)cc1 gave an MIC of 6 µg/mL (≈ 14.5 µM). Work on CC1=NN(C(=O)c2sc3ccccc3c2Cl)C(=O)/C1=N/Nc1cc(Cl)ccc1Cl yielded an MIC of 6 µg/mL (≈ 12.9 µM). CC1=NN(C(=O)c2sc3ccccc3c2Cl)C(=O)/C1=N/Nc1ccccc1 was tested, and the MIC was 6 µg/mL (≈ 15.1 µM). Work on Clc1ccccc1OCc1nnc2sc(-c3sc4ccccc4c3Cl)nn12 yielded an MIC of 6 µg/mL (≈ 13.8 µM). In the case of O=C(c1sc2ccccc2c1Cl)n1nc(-c2ccc([N+](=O)[O-])s2)cc1-c1ccccc1, the MIC is reported as 3 µg/mL (≈ 6.44 µM).

The compounds below were run on Pseudomonas aeruginosa (assay: Antibacterial activity against Pseudomonas aeruginosa after 16 to 18 hrs by serial dilution method).
Assay type: functional
Procedure, shortened: as §1
COc1ccc(-c2cc(-c3ccc(Cl)cc3)n(C(=O)c3sc4ccccc4c3Cl)n2)cc1 was tested, and the MIC was 6 µg/mL (≈ 12.5 µM). Clc1ccccc1OCc1nnc(-c2sc3ccccc3c2Cl)o1 showed an MIC of 6 µg/mL (≈ 15.9 µM). For O=C(c1sc2ccccc2c1Cl)n1nc(-c2ccc([N+](=O)[O-])s2)cc1-c1ccc(Cl)cc1, the MIC was 6 µg/mL (≈ 12 µM). In the case of CC1=NN(C(=O)c2sc3ccccc3c2Cl)C(=O)/C1=N/Nc1ccc(Cl)cc1C, the MIC is reported as 6 µg/mL (≈ 13.5 µM). In the case of NC(=O)N/N=C/c1ccc([N+](=O)[O-])o1 [NITROFURAZONE], the MIC is reported as 12.5 µg/mL (≈ 63.1 µM). Clc1ccc(OCc2nnc(-c3sc4ccccc4c3Cl)o2)c(Cl)c1 showed an MIC of 6 µg/mL (≈ 14.6 µM). Compound CC1=NN(C(=O)c2sc3ccccc3c2Cl)C(=O)/C1=N/Nc1ccc(C)cc1[N+](=O)[O-] has an MIC of 6 µg/mL (≈ 13.2 µM). COc1ccc(-c2cc(-c3ccccc3)n(C(=O)c3sc4ccccc4c3Cl)n2)cc1 showed an MIC of 6 µg/mL (≈ 13.5 µM). For Cc1ccc(OCc2nnc3sc(-c4sc5ccccc5c4Cl)nn23)cc1, the MIC was 6 µg/mL (≈ 14.5 µM). With CC1=NN(C(=O)c2sc3ccccc3c2Cl)C(=O)/C1=N/Nc1cc(Cl)ccc1Cl the MIC was 6 µg/mL (≈ 12.9 µM). Compound CC1=NN(C(=O)c2sc3ccccc3c2Cl)C(=O)/C1=N/Nc1ccccc1 has an MIC of 6 µg/mL (≈ 15.1 µM). Clc1ccccc1OCc1nnc2sc(-c3sc4ccccc4c3Cl)nn12 showed an MIC of 6 µg/mL (≈ 13.8 µM). For O=C(c1sc2ccccc2c1Cl)n1nc(-c2ccc([N+](=O)[O-])s2)cc1-c1ccccc1, the MIC was 6 µg/mL (≈ 12.9 µM).

Each compound was assayed on Staphylococcus aureus (assay: Antibacterial activity against Staphylococcus aureus after 16 to 18 hrs by serial dilution method).
Assay type: functional
Procedure, shortened: as §1
With COc1ccc(-c2cc(-c3ccc(Cl)cc3)n(C(=O)c3sc4ccccc4c3Cl)n2)cc1 the MIC was 6 µg/mL (≈ 12.5 µM). With Clc1ccccc1OCc1nnc(-c2sc3ccccc3c2Cl)o1 the MIC was 6 µg/mL (≈ 15.9 µM). In the case of O=C(c1sc2ccccc2c1Cl)n1nc(-c2ccc([N+](=O)[O-])s2)cc1-c1ccc(Cl)cc1, the MIC is reported as 3 µg/mL (≈ 6 µM). CC1=NN(C(=O)c2sc3ccccc3c2Cl)C(=O)/C1=N/Nc1ccc(Cl)cc1C was tested, and the MIC was 6 µg/mL (≈ 13.5 µM). With NC(=O)N/N=C/c1ccc([N+](=O)[O-])o1 [NITROFURAZONE] the MIC was 12.5 µg/mL (≈ 63.1 µM). In the case of Clc1ccc(OCc2nnc(-c3sc4ccccc4c3Cl)o2)c(Cl)c1, the MIC is reported as 6 µg/mL (≈ 14.6 µM). With CC1=NN(C(=O)c2sc3ccccc3c2Cl)C(=O)/C1=N/Nc1ccc(C)cc1[N+](=O)[O-] the MIC was 6 µg/mL (≈ 13.2 µM). COc1ccc(-c2cc(-c3ccccc3)n(C(=O)c3sc4ccccc4c3Cl)n2)cc1 was tested, and the MIC was 6 µg/mL (≈ 13.5 µM). Cc1ccc(OCc2nnc3sc(-c4sc5ccccc5c4Cl)nn23)cc1 showed an MIC of 6 µg/mL (≈ 14.5 µM). Compound CC1=NN(C(=O)c2sc3ccccc3c2Cl)C(=O)/C1=N/Nc1cc(Cl)ccc1Cl has an MIC of 12.5 µg/mL (≈ 26.8 µM). CC1=NN(C(=O)c2sc3ccccc3c2Cl)C(=O)/C1=N/Nc1ccccc1 showed an MIC of 6 µg/mL (≈ 15.1 µM). Compound Clc1ccccc1OCc1nnc2sc(-c3sc4ccccc4c3Cl)nn12 has an MIC of 6 µg/mL (≈ 13.8 µM). In the case of O=C(c1sc2ccccc2c1Cl)n1nc(-c2ccc([N+](=O)[O-])s2)cc1-c1ccccc1, the MIC is reported as 3 µg/mL (≈ 6.44 µM).
